GC-B act = GC-B (human) receptor activation; P20594; HEK293-GC-B cells, CNP EC30, cGMP TR-FRET; 0% at EC30 CNP, 100% saturating CNP; activation, % at 10 µM; 370,000 tested, 0.11% active; AID 1920062;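 active = activation at 10 µM reaching about 35% in either raw or pattern-adjusted values, limit read from the data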
GC-A act = GC-A (human) enzyme activation; P16066; HEK293 GC-A cells, cGMP TR-FRET, EC30 ANP; 0% at EC30 ANP, 100% saturating ANP; activation, % at 10 µM; 370,000 tested, 0.14% active; AID 1671463; in the data active = activation above about 40%
GalR3 antag = human GalR3 antagonism. O60755. HEK293 GalR3-CNG cAMP membrane potential fluorescence; galR3 body fused to GalR1 C-terminus. inhibition, % at 3 µM. 360,000 tested, 0.44% active. AID 651719;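 active = inhibition above the screen-wide average plus 3 SD, cut at about 13% in these data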;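 also: forskolin and galanin both at EC90 stimulate the cells; cAMP rise reported by CNG channel membrane potential dye signal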
Target sequence (O60755 1-299 limits assumed): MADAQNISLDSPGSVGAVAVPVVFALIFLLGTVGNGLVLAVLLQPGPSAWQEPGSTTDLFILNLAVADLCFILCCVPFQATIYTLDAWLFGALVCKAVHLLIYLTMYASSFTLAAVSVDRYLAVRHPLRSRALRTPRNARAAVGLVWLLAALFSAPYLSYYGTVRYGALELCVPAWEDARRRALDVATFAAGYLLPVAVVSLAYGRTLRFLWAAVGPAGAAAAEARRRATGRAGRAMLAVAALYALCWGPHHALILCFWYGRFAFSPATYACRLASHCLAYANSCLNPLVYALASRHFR
Arrestin-AP2 inh = human beta-arrestin and AP2 interaction inhibition. inhibition, % at 10 µM. 340,000 tested, 0.31% active. FITC-arrestin peptide / GST-AP2 beads, flow cytometry; AP2 beta2 appendage carries R879A mutation;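 active = inhibition above a set limit, near 3 SD of compounds lacking own fluorescence, cut at about 54% in these data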
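System: GST-AP2 R879A glutathione beads; medium: PBS, Tween 20 0.05%, BSA 0.1%; reagent: fluorescein-tagged arrestin peptide at 50 nM final; schedule: pre-incubation 12 min, peptide binding 1 h, room temperature; detection: flow cytometry, FL1 (488/535 nm); read-out: inhibition as reduced fluorescein signal on beads, percent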
GalR3 conf = GalR3 (human) antagonism, confirmation. HEK293 GalR3 CNG cAMP biosensor, membrane potential fluorescence; galR3 fused to GalR1 carboxy tail; challenged with forskolin and galanin at EC90. shares compounds with GalR3 antag. inhibition, % at 3 µM. 1,600 tested, 59% active;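 active = inhibition above the primary screen's cutoff, the mean inhibition of all screened compounds plus 3 SD, cut at about 13% in these data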
CNG parental = acts as nonspecific agonist in parental HEK-CNG cells; shares compounds with GalR3 antag; HEK293-CNG parental cells, cAMP membrane potential fluorescence; normalised: DMSO wells 0%, forskolin wells 100%; activation, % at 3 µM; 1,600 tested, 10% active; AID 652268; in the data active = activation above about 1.3%
Numbers stand for hits; 0 = inactive; - = not tested or not shown. An excerpt weighted towards active compounds, which were near 0.94% of everything screened.

SMILES	GC-B act	GC-A act	GalR3 antag	Arrestin-AP2 inh	GalR3 conf	CNG parental
CC(C)(C)C(=O)CSc1nnc(SCc2cccc3ccccc23)s1	0	0	-	-	-	-
Cc1nc(CN(C)C(=O)c2cc(COc3ccc4ncccc4c3)on2)cs1	0	0	67.9	0	108.0	0
Cc1ccc(S(=O)(=O)NCc2cccnc2)s1	0	0	13	0	0	0
COc1cc(C(=O)Nc2cccc(S(=O)(=O)N3CCCC3)c2)cc(OC)c1C	0	0	14	0	0	0
COc1cc(C(=O)NCc2cccnc2)ccc1OCC(=O)Nc1cccc(C(F)(F)F)c1	0	0	0	0	-	-
COc1ccc(C(=O)N2CCN(c3ccc([N+](=O)[O-])c(NCCc4ccc(OC)c(OC)c4)c3)CC2)cc1	0	0	24	0	92	0
CC(=O)C1=C(C)N(Cc2ccc(F)cc2)C(=S)NC1c1cccc(Br)c1 (centres undefined)	0	0	0	-	-	-
CN(C)c1ccc(/C=N/NC(=O)CN(c2ccccc2Cl)S(C)(=O)=O)cc1Br	0	0	14	0	18	0
Cc1ccc(S(=O)(=O)NCc2ccccc2)s1	0	0	0	0	-	-
Nc1[nH]n2c(=O)c3c(nc2c1N=Nc1ccccc1)CCCC3	0	0	61	0	28	0
Cc1cccc(NC2=C(Cl)C(=O)OC2OC(C)C)c1 (centres undefined)	0	0	14	0	0	0
CCN1CCCCC(NC(=O)c2ccccc2OC)C1=O (centres undefined)	0	0	-	-	-	-
CCn1c(=O)[nH]c(=O)c2c(N)c(C(=O)c3ccccc3OC)sc21	0	0	15	0	0	0
CC(C)c1ccc(Oc2cccc3c2S(=O)(=O)N([C@H](C)c2ccccc2)C[C@@H](COCc2ccccc2)O3)cc1	0	0	0	-	-	-
CN(C)S(=O)(=O)c1cccc(C(=O)N/N=C\c2ccc(-c3ccccn3)cc2)c1	0	0	-	-	-	-
Cc1cc(C#N)c(C)c(SCc2[nH]nc3c2C(c2ccccc2)C(C#N)=C(N)O3)n1 (centres undefined)	0	0	27	0	0	0
CC1CCCCN1CCCNC(=O)CN1C(=O)c2cccnc2Oc2ccc(Cl)cc21 (centres undefined)	0	0	13.8	0	18.7	0
O=S(=O)(N[C@H]1CCCC[C@@H]1N1CCOCC1)c1ccc(Cl)cc1	0	0	-	-	-	-
C[C@H]1C2CC(OC(=O)Nc3ccc(C(F)(F)F)cc3)C(C2)[C@H]2CCCCN21 (some centres undefined)	0	0	-	-	-	-
COc1ccc(CNC(=O)CN(C(=O)CCC(=O)Nc2ccccn2)c2ccc(C)cc2)cc1	0	0	0	0	-	-
Cc1onc(-c2ccccc2)c1C(=O)NC(=S)NNC(=O)c1ccc(O)cc1	0	0	-	0	0	0
COc1cc(-c2[nH]nc3c2C(c2ccoc2)C(C#N)=C(N)O3)cc(OC)c1OC (centres undefined)	0	0	18.5	0	0	0
Cc1ccc2nc(SCC(=O)NCc3ccc(F)cc3)nc(=O)n2c1	0	0	18	0	0	0
CCCc1ccc(Oc2cc(C)nc(N3CCOCC3)n2)cc1	0	0	15	0	0	0
Cc1ccccc1CN1CCCCC(NC(=O)c2ccc(F)c(F)c2)C1=O (centres undefined)	0	0	-	-	-	-
SMILES	GC-B act	GC-A act	GalR3 antag	Arrestin-AP2 inh	GalR3 conf	CNG parental
CSCCC(NC(=O)C12CC3CC(CC(C3)C1)C2)C(=O)OCC(=O)c1ccc(Cl)cc1 (centres undefined)	0	0	0	0	-	-
Nc1[nH]c(C(=O)c2ccccc2)c(-c2cccc(C(F)(F)F)c2)c1C(=O)c1c[nH]c2ccccc12	0	0	0	-	-	-
O=C(Nc1cccc(C(F)(F)F)c1)OC1CC2CC1[C@H]1CCCCN1[C@H]2Cc1ccccc1 (some centres undefined)	0	0	-	-	-	-
CCOc1cc(/C=C2\CCC/C(=C\c3cc(Cl)c(O)c(OCC)c3)C2=O)cc(Cl)c1O	0	0	24.1	0	53.5	0
O=C(COC(=O)c1cccc(Br)c1)Nc1ccc2[nH]c(=O)[nH]c2c1	0	0	32.5	0	48.8	0
O=C(CN1C(=O)C2C3C=CC(C3)C2C1=O)Nc1ccc(C(=O)O)cc1 (centres undefined)	0	0	0	0	-	-
